The test system of one assay is B16. The assay can be described thus: Cytotoxicity in mouse B16 cells assessed as reduction in cell viability incubated for 72 hrs by MTT assay. The class given is functional, cell-based. The conditions noted are these: B16, 72 h. In a few lines:
(§1)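 Cells pre-incubated 24 h at 37 °C, 5% CO2, then exposed to a range of compound concentrations for 72 h. Viability read as mitochondrial MTT-to-formazan conversion, absorbance at 570 nm.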
(In general: Formazan colour is commonly taken as a measure of viable cells.)

Assay [1] concerns HepG2. The assay can be described thus: Cytotoxicity in human HepG2 cells assessed as reduction in cell viability incubated for 72 hrs by MTT assay. The conditions noted are these: HepG2, 72 h. The assay is classed as functional, cell-based. In a few lines:
as §1

A further assay deals with A549. As to the kind of experiment: Cytotoxicity in human A549 cells assessed as reduction in cell viability incubated for 72 hrs by MTT assay. The conditions noted are these: A549, 72 h.
A further assay concerns MCF7. As to the kind of experiment: Cytotoxicity in human MCF7 cells assessed as reduction in cell viability incubated for 72 hrs by MTT assay. The class given is functional, cell-based. The conditions noted are these: MCF7, 72 h. In a few lines: as §1
Assay [2] deals with HepG2. The assay can be described thus: Induction of apoptosis in human HepG2 cells assessed as apoptosis level incubated for 24 hrs by FITC-labelled Annexin V/PI staining based flow cytometry. The class given is functional, cell-based. In a few lines:
(§2)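 HepG2 treated 24 h with 2, 4 or 6 µM; 0.1% DMSO vehicle control. Stained with FITC-Annexin V/PI and analysed by flow cytometry 10-15 min after staining. Annexin V+/PI- counted as early/median apoptotic, Annexin V+/PI+ as late apoptotic.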
(A flow cytometer gives signals particle by particle.)

Assay [3] has as its system HepG2. As to the kind of experiment: Induction of ROS generation in human HepG2 cells at 2 to 6 uM incubated for 24 hrs by DCFH-DA staining based flow cytometry. The class given is functional, cell-based. In a few lines:
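HepG2 seeded at 6×10^4 cells/well and grown 24 h, then treated 24 h with 2, 4 or 6 µM. Washed with PBS and serum-free medium, loaded with serum-free DCFH-DA 30 min at 37 °C, washed twice cold. Fluorescence read by flow cytometry at 488/525 nm. Mean ± SEM, n = 3.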

Assay [4] deals with HepG2. As to the kind of experiment: Induction of apoptosis in human HepG2 cells assessed as apoptosis level at 2 to 4 uM incubated for 24 hrs by FITC-labelled Annexin V/PI staining based flow cytometry. The assay is classed as functional, cell-based. In a few lines:
as §2

Assay [5] deals with HepG2. The assay can be described thus: Induction of apoptosis in human HepG2 cells assessed as apoptosis level at 6 uM incubated for 24 hrs by FITC-labelled Annexin V/PI staining based flow cytometry (reference value: 3.4%). The class given is functional. In a few lines:
as §2

Broadly, the pIC50 is the negative decadic logarithm of the IC50, by convention in mol/L.

pIC50: −log10 of the molar value. Active and inactive are the calls of the source. The rule behind the calls is not given here.

Turning to `Cc1ccc(COc2cc(O)c3c(=O)cc(-c4ccccc4)oc3c2OCCCCN2CCN(C)CC2)cc1`, the pIC50 with B16 was 5.48; in the assay on HepG2 [1], 5.29; with A549, 5.49; in the assay on MCF7, 5.65.
The corresponding values for `COc1c(OCCCCN2CCN(C)CC2)cc(O)c2c(=O)cc(-c3ccc(Br)cc3)oc12` are 5.36, 5.63, 5.67 and 5.49.
Regarding `COc1ccc(-c2cc(=O)c3c(O)cc(OCCCCN4CCN(C)CC4)c(OC)c3o2)cc1`, the pIC50 with B16 was 5.39; with HepG2 [1], 5.38; in the assay with A549 it was 5.63; in the assay on MCF7, 5.40.
With `O=c1cc(-c2ccccc2)oc2c(OCCCN3CCOCC3)c(OCc3ccccc3)cc(O)c12`, the pIC50 in the assay on B16 was 5.00; with HepG2 [1] it was 5.61; with A549, 5.05; with MCF7, 5.06.
For `O=c1cc(-c2ccccc2)oc2c(OCCCCN3CCOCC3)c(OCc3ccccc3)cc(O)c12`, the pIC50 in the assay on B16 was 5.27; in the assay on HepG2 [1], 5.48; with A549, 5.18; in the assay on MCF7, 5.00.
For the compound `CN(C)CCCOc1c(OCc2ccccc2)cc(O)c2c(=O)cc(-c3ccccc3)oc12`, the pIC50 is 5.27 in the assay on B16, 5.31 in the assay on HepG2 [1], 5.54 in the assay on A549 and 5.49 in the assay with MCF7.
On to `O=c1cc(-c2ccccc2)oc2c(OCCCN(CCO)CCO)c(OCc3ccccc3)cc(O)c12`, for which the pIC50 was 5.16 in the assay with B16, 5.45 in the assay on HepG2 [1], 5.50 with A549 and 5.37 in the assay with MCF7.
With `O=c1[nH]cc(F)c(=O)[nH]1` [FLUOROURACIL], the pIC50 was 5.92 in the assay on B16 and 4.83 in the assay with MCF7.
As for `O=c1cc(-c2ccccc2)oc2c(OCCCCN(CCO)CCO)c(OCc3ccccc3)cc(O)c12`, the pIC50 was 5.42 with B16, 5.50 with HepG2 [1], 5.36 with A549 and 5.96 in the assay on MCF7.
`O=c1cc(-c2ccccc2)oc2c(OCCN(CCO)CCO)c(OCc3ccccc3)cc(O)c12`: the pIC50 with B16 was 5.43; in the assay on HepG2 [1] it was 5.50; with A549, 5.19; in the assay on MCF7, 5.22.
On to `COc1c(OCCCCN2CCN(C)CC2)cc(O)c2c(=O)cc(-c3cccc(F)c3)oc12`, for which the pIC50 with B16 was 5.34; in the assay with HepG2 [1] it was 5.59; in the assay with A549 it was 5.68; with MCF7, 5.54.
Consider `CCN(CC)CCCOc1c(OCc2ccccc2)cc(O)c2c(=O)cc(-c3ccccc3)oc12`, for which the pIC50 is 5.31 in the assay with B16, 5.52 in the assay on HepG2 [1], 5.44 in the assay on A549 and 5.49 in the assay with MCF7.
Consider `CN1CCN(CCCCOc2c(OCc3ccccc3)cc(O)c3c(=O)cc(-c4ccccc4)oc23)CC1`, for which the pIC50 is 5.63 with B16, 5.82 in the assay on HepG2 [1], 5.54 in the assay on A549 and 5.53 with MCF7. For the same compound, the values for the Activity result in the assay on HepG2 [2], in the assay on HepG2 [3] and in the assay with HepG2 [5] were “Dose-dependent effect”, “Dose-dependent effect” and 20.7%, respectively. Besides, in the assay on HepG2 [4], the result was inactive.
For the compound `O=c1cc(-c2ccccc2)oc2c(OCCCN3CCCC3)c(OCc3ccccc3)cc(O)c12`, the negative-log IC50 (pIC50) in the assay on B16 is 5.10; in the assay on HepG2 [1], 5.58; with A549, 5.33; with MCF7, 5.65.
As to `COc1c(OCCCCN2CCN(C)CC2)cc(O)c2c(=O)cc(-c3ccc([N+](=O)[O-])cc3)oc12`, the pIC50 in the assay with B16 was 5.54; with HepG2 [1], 5.58; in the assay on A549, 5.49; with MCF7 it was 5.39.
The corresponding values for `COc1c(O)cc(O)c2c(=O)cc(-c3ccccc3)oc12` [WOGONIN] are 4.58, 4.71, 4.70 and 4.55.
Turning to `CN1CCN(CCCCOc2c(OCc3nc4ccccc4s3)cc(O)c3c(=O)cc(-c4ccccc4)oc23)CC1`, the negative-log IC50 (pIC50) in the assay on B16 is 5.56; with HepG2 [1] it was 5.26; in the assay with A549, 5.97; in the assay with MCF7, 5.31.
`CN1CCN(CCCOc2c(OCc3ccccc3)cc(O)c3c(=O)cc(-c4ccccc4)oc23)CC1`: the negative-log IC50 (pIC50) was 5.42 in the assay with B16, 5.51 in the assay on HepG2 [1], 5.40 with A549 and 5.99 in the assay on MCF7.
For `COc1c(OCCCCN2CCN(C)CC2)cc(O)c2c(=O)cc(-c3ccc(Cl)cc3)oc12`, the negative logarithm of the IC50 (pIC50) with B16 is 5.68; in the assay on HepG2 [1] it was 5.43; in the assay with A549 it was 5.84; with MCF7, 5.49.
`CCN(CC)CCCCOc1c(OCc2ccccc2)cc(O)c2c(=O)cc(-c3ccccc3)oc12`: the pIC50 was 5.31 with B16, 5.78 in the assay with HepG2 [1], 5.41 in the assay on A549 and 5.72 in the assay on MCF7.
Turning to `CN1CCN(CCCCOc2c(OCc3ccco3)cc(O)c3c(=O)cc(-c4ccccc4)oc23)CC1`, the negative logarithm of the IC50 (pIC50) in the assay on B16 was 5.45; in the assay with HepG2 [1], 5.39; with A549, 5.44; with MCF7, 5.56.
Take `COc1c(OCCCCN2CCN(C)CC2)cc(O)c2c(=O)cc(-c3ccc(F)cc3)oc12`: the negative-log IC50 (pIC50) in the assay with B16 was 5.36; in the assay on HepG2 [1] it was 5.55; with A549 it was 5.65; in the assay with MCF7, 5.41.
Turning to `COc1ccccc1-c1cc(=O)c2c(O)cc(OCCCCN3CCN(C)CC3)c(OC)c2o1`, the pIC50 was 5.03 with B16, 5.63 in the assay with HepG2 [1], 5.17 with A549 and 5.27 with MCF7.
Turning to `COc1c(OCCCCN2CCN(C)CC2)cc(O)c2c(=O)cc(-c3ccc(C)cc3)oc12`, the negative-log IC50 (pIC50) was 5.27 with B16, 6.00 in the assay with HepG2 [1], 5.42 in the assay on A549 and 5.40 in the assay with MCF7.
As to `COc1c(OCCCCN2CCN(C)CC2)cc(O)c2c(=O)cc(-c3ccc(C(F)(F)F)cc3)oc12`, the pIC50 in the assay with B16 is 5.30; in the assay with HepG2 [1], 5.62; in the assay with A549 it was 5.54; in the assay with MCF7 it was 5.53.
The corresponding values for `COc1c(OCCCCN2CCN(C)CC2)cc(O)c2c(=O)cc(-c3ccc(F)cc3Br)oc12` are 5.46, 5.67, 5.53 and 5.51.
As for `CN1CCN(CCCCOc2c(OCc3nc4ccccc4o3)cc(O)c3c(=O)cc(-c4ccccc4)oc23)CC1`, the pIC50 in the assay on B16 was 5.68; with HepG2 [1], 5.39; with A549, 5.41; in the assay with MCF7 it was 5.30.
For the compound `CN(C)CCCCOc1c(OCc2ccccc2)cc(O)c2c(=O)cc(-c3ccccc3)oc12`, the negative-log IC50 (pIC50) in the assay on B16 was 5.49; in the assay with HepG2 [1] it was 5.68; in the assay with A549, 5.96; in the assay on MCF7, 5.49.
Turning to `CN1CCN(CCCCOc2c(OCc3cccs3)cc(O)c3c(=O)cc(-c4ccccc4)oc23)CC1`, the negative-log IC50 (pIC50) in the assay on B16 is 5.67; in the assay with HepG2 [1], 5.34; in the assay on A549, 5.68; with MCF7, 5.50.
Turning to `O=c1cc(-c2ccccc2)oc2c(OCCCCN3CCCC3)c(OCc3ccccc3)cc(O)c12`, the negative-log IC50 (pIC50) with B16 was 5.49; in the assay with HepG2 [1], 5.33; with A549, 5.96; with MCF7 it was 5.72.
In the same order, the values of `CN1CCN(CCOc2c(OCc3ccccc3)cc(O)c3c(=O)cc(-c4ccccc4)oc23)CC1` are 5.36, 5.54, 5.36 and 5.35.

These data come from ChEMBL document CHEMBL4190366, “Discovery and synthesis of novel Wogonin derivatives with potent antitumor activity in vitro” (Eur J Med Chem, 2017).
